Only some compounds are listed: those with a hit (about 2.3% of all), similar ones and a draw of the others.
DNMT1 inh: human DNMT1 methyltransferase inhibitors, primary screen, biochemical, molecular beacon, fluorescence, HinP1I cleavage, uHTS; AID 588458, 2011; 360,000 tested, 0.83% active; inhibition (reported as % activation of signal), % at 10 µM; in the data active = inhibition above about 50%
SUMO1 PPI mod: modulators of SUMO1 protein-protein interactions, primary screen, biochemical, uHTS; inhibition, % at 20 µM; SUMO1 binding to a labelled peptide, TR-FRET, 1 h; 360,000 tested, 0.33% active; Small ubiquitin-related modifier 1 (Homo sapiens), P63165; in the data active = inhibition above about 37%
Rpn11 inh: Rpn11 (PSMD14) deubiquitinase inhibitors, primary screen, biochemical, fluorescence polarization, uHTS; 26S proteasome non-ATPase regulatory subunit 14 (Homo sapiens), O00487; human 26S proteasome, Ub4-pepOG fluorescence polarization; 20S core pre-blocked with epoxomicin; inhibition, % at 20 µM; 360,000 tested, 0.59% active;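 active = inhibition at 20 µM, scaled to each plate's controls, above about 33%, limit read from the data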
STEP block: STEP phosphatase inhibitors, primary screen, biochemical, fluorescence intensity, uHTS; 360,000 tested, 0.25% active; Tyrosine-protein phosphatase non-receptor type 5 (Homo sapiens), P54829; recombinant STEP, OMFP fluorogenic substrate; inhibition, % at 20 µM; AID 588621, 2011;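 active = inhibition at 20 µM, scaled per plate between control wells, above about 37%, limit read from the data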;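 note: 0% = DMSO with enzyme and substrate and 100% = substrate only without enzyme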
Target sequence (P54829 whole entry, looked up): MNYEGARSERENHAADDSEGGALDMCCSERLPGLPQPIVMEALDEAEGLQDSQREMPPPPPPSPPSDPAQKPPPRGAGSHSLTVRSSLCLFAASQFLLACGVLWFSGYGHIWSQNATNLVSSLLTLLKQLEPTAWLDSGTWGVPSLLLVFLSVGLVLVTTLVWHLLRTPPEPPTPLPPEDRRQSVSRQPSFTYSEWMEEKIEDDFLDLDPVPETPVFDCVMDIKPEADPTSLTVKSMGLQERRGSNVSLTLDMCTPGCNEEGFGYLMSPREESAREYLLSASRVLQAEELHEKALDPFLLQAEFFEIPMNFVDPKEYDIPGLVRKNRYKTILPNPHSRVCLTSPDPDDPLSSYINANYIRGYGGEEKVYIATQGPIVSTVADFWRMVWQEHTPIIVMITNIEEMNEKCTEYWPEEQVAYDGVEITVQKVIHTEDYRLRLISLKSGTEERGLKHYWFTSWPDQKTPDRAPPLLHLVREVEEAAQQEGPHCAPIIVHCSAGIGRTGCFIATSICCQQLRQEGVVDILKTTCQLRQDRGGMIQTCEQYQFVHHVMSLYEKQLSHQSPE
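medium = Bis-Tris buffer pH 6.0, 2.5 mM DTT, 0.005% Tween 20 | test system = STEP (striatal-enriched tyrosine phosphatase) enzyme, cell-free | measure = normalized % inhibition | compound dosing = 20 µM, 1% DMSO | also added = 25 µM OMFP | schedule = reaction 20 min, ambient temperature | measured by = fluorescence read at 480 nm ex / 540 nm em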
Scp-1 inhibitor: Scp-1 phosphatase inhibitors, primary screen, biochemical, colorimetric, uHTS; Carboxy-terminal domain RNA polymerase II polypeptide A small phosphatase 1 (Homo …; Recombinant Scp1, phosphopeptide, malachite green phosphate absorbance; inhibition, % at 20 µM; 340,000 tested, 0.88% active;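 active = inhibition above about 50% at 20 µM, limit read from the data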;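 note: plate controls were DMSO wells with enzyme for no effect and wells lacking enzyme for full effect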
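Material – SCP-1 phosphatase catalytic domain, residues 76-261 · Buffer or medium – Acidic Tris acetate buffer with magnesium and detergent · Also added – Phospho 17-mer peptide substrate · Compound – single 20 µM dose, 1% DMSO · Times – 45 min room-temperature reaction, 5 min colour, 30 min stabiliser · Technique – Phosphate-binding colour reagent, absorbance read at 630 nm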
LMPTP inh: LMPTP phosphatase inhibitors, primary screen, biochemical, fluorescence intensity, uHTS; Low molecular weight phosphotyrosine protein phosphatase (Homo sapiens), P24666; recombinant LMPTP-A, OMFP fluorogenic substrate; inhibition, % at 20 µM; 360,000 tested, 0.22% active; AID 651560, 2012;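 active = compounds that cut the enzyme signal by at least half of the control window in the single-dose screen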;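 note: plate controls were DMSO wells with enzyme plus substrate for no effect and substrate without enzyme for full effect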
Target sequence (P24666 whole entry, looked up): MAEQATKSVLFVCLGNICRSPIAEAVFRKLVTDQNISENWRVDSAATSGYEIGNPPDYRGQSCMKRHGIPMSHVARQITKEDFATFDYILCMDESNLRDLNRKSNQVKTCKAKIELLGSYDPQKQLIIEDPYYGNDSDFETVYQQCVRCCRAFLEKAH
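Test system – LMPTP-A enzyme · Amount – LMPTP-A at 0.625 nM final in the reaction · Buffer or medium – Bis-Tris pH 6.0, DTT, detergent · Reagent – OMFP 400 µM · Doses – single 20 µM dose · Schedule – reaction 50 min, room temperature, dark · Detection – fluorescence intensity of OMFP turnover product · Evaluation – percent inhibition versus substrate-only and uninhibited controls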
DNMT1 inh conf: DNMT1 methyltransferase inhibitor retest, confirmation, biochemical, molecular beacon, fluorescence, single concentration; inhibition, % at 10 µM; 2,300 tested, 8% active; DNMT1 molecular beacon HinP1I cleavage; shares compounds with DNMT1 inh;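 active = average inhibition of at least 30% in the single-concentration confirmation test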
Beacon interf: shows spectral interference in the DNMT1 beacon assay | 2,300 tested, 1% active | shares compounds with DNMT1 inh | AID 602387 | activation (fluorescence interference), % at 10 µM | DNMT1 molecular beacon spectral interference counterscreen, fluorescence 485/520;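 active = activation of at least 30% at 10 µM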;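 note: DNMT1 catalytic domain with a HinP1I cleavage step and a FAM/dabcyl DNA beacon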
Rpn11 confirm: Rpn11 (PSMD14) deubiquitinase inhibitors, confirmation, biochemical, fluorescence polarization, single concentration; shares compounds with Rpn11 inh; 1,900 tested, 29% active; purified human 26S proteasome, Ub4-pepOG fluorescence polarization; proteasome pretreated with epoxomicin; AID 602318, 2012; inhibition, % at 20 µM
MMP-2 counter: MMP-2 enzyme inhibition, confirmation, counter-screen for RPN11 inhibitor project, biochemical, fluorescence, single concentration | AID 602330, 2012 | 1,900 tested, 4% active | shares compounds with Rpn11 inh | inhibition, % at 20 µM | recombinant MMP-2, FRET peptide cleavage fluorescence;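 note: human MMP-2 activated beforehand with APMA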
Thrombin FP: bovine thrombin protease inhibition, confirmation, counter-screen for Rpn11 inhibitor project, biochemical, fluorescence polarization, single concentration | shares compounds with Rpn11 inh | bovine thrombin cleavage of Ub4-pepOG | inhibition, % at 20 µM | 1,900 tested, 13% active;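 active = mean inhibition at least 40% at 20 µM, or signal 3 deviations below plate average, so some actives read negative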;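 note: plate controls were thrombin with DMSO for no effect and buffer wells lacking thrombin for full effect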
An asterisk follows results filed as active; nt = no result given. Cut-off read from the data, not from the text of the source, unless noted: active = inhibition above about 40%; inactive = the rest.

SMILES | DNMT1 inh | SUMO1 PPI mod | Rpn11 inh | STEP block | Scp-1 inhibitor | LMPTP inh | DNMT1 inh conf | Beacon interf | others
O=C(N/N=C/c1ccc(Br)cc1)c1ccc(NC(=O)c2ccccc2)cc1 | 74* | 11 | 140* | 9 | 16 | 21 | -1 | -6 | Rpn11 confirm=-1;MMP-2 counter=-24;Thrombin FP=-10
CC1(C)OC2CC3C4CC=C5CC(O)CCC5(C)C4CCC3(C)C2(C(=O)CO)O1 (centres undefined) | 67* | -3 | 24 | 0 | -4 | 4 | 2 | 4
O=c1cc(-c2ccco2)oc2c1ccc1ccccc12 | 65* | 10 | 14 | 2 | 16 | 7 | 1 | 0
C[C@@H]1CN([C@@H](C)CO)C(=O)CCCn2nncc2CO[C@H]1CN(C)S(C)(=O)=O | 4 | 0 | -4 | 1 | nt | -1 | nt | nt
Cc1cccc2sc(NNC(=O)c3cc(-c4cccs4)nc4ccccc34)nc12 | 69* | 2 | 16 | 0 | 7 | 1 | 2 | 1
O=C(CCn1c(=S)[nH]c2ccccc2c1=O)Nc1cccc(Cl)c1 | 4 | -7 | -6 | -2 | -5 | 0 | nt | nt
Cc1ccccc1N(C(=O)Cc1ccsc1)C(C(=O)NC1CCCCC1)c1ccc(F)cc1 (centres undefined) | 59* | 1 | 0 | -3 | -3 | 0 | 1 | 1
CC1=NN(c2nc(N)nc(/C(C#N)=C/c3ccc([N+](=O)[O-])o3)n2)C(C)(C)C1 | 54* | -13 | 79* | 7 | 64* | 3 | 2 | 0 | Rpn11 confirm=4;MMP-2 counter=12;Thrombin FP=15
COc1cc(/C=N/NC(=O)Cc2nnc(NC(=O)c3ccccc3)s2)ccc1O | 1 | 28 | 31 | -2 | -16 | 2 | nt | nt
O=C(COC(=O)CCN1C(=O)/C(=C\C=C\c2ccccc2)SC1=S)Nc1ccc(Br)cc1 | 67* | -3 | 59* | 3 | -15 | 4 | 3 | 5 | Rpn11 confirm=23;MMP-2 counter=-13;Thrombin FP=-32
CC1=NN(c2ccccc2)C(=O)/C1=C\c1ccc(Br)s1 | 11 | 21 | -3 | 2 | -10 | 3 | nt | nt
CCCn1cnc2c(sc3nc4c(cc32)CSC(C)(C)C4)c1=O | -2 | 2 | 1 | -2 | 23 | -1 | nt | nt
Nc1c(C(=O)NCc2ccc3c(c2)OCO3)c2nc3ccccc3nc2n1CCCN1CCOCC1 | 62* | 47* | 51* | 15 | -4 | -2 | 10 | 10 | Rpn11 confirm=25;MMP-2 counter=-26;Thrombin FP=-5
COC(=O)c1ccccc1S(=O)(=O)NNC(=O)c1nn(C)c(=O)c2ccccc12 | 53* | 12 | -1 | -1 | -4 | -1 | 5 | 6
Cc1cc(NC(=O)CSc2cn(CCNC(=O)c3ccccc3)c3ccccc23)no1 | 72* | 7 | -16 | 6 | 39 | 4 | 7 | 0
O=C(/C=C/c1ccco1)c1ccc(NC(=O)C23CC4CC(CC(C4)C2)C3)cc1 | 72* | 1 | 33 | 3 | 24 | 1 | 3 | 0
CCN(CC(=O)Nc1cccc(C(C)=O)c1)S(=O)(=O)c1ccc(C)cc1 | 1 | -1 | 0 | 0 | -3 | 1 | nt | nt
CCC1=C(OC(=O)N(CC)CC)N2C(=O)OC(=NCC3CC3)[C@]2(C)[C@H]2C1=CC[C@H]1C(=O)N(CC)C(=O)[C@H]12 | 1 | 0 | -2 | -2 | -1 | -1 | nt | nt
CC(=O)C1=C(C)NC(SCC(=O)c2ccccc2)=C(C#N)C1CC(C)C (centres undefined) | -3 | 2 | 18 | 2 | 3 | 1 | nt | nt
CCN1CCN(C(=O)c2cc(COc3ccc(F)c(F)c3)on2)[C@@H](C)C1=O | 8 | -3 | 2 | -1 | nt | -1 | nt | nt
Cc1c(N2C(=O)c3ccc(Br)cc3C2=O)c(=O)n(-c2ccccc2)n1C | 2 | -7 | 6 | -6 | -5 | 0 | nt | nt
COc1ccc(C=C2NC(=S)NC2=O)cc1 | -3 | -39 | -4 | 0 | -10 | -5 | nt | nt
N#C/C(=C\c1c(N2CCC(C(N)=O)CC2)nc2ccccn2c1=O)C(=O)NCc1ccco1 | 64* | -6 | 3 | 0 | -4 | -1 | 6 | 3
COc1ccc(C(=O)Nc2ccc(N3CCCC3)cc2)cc1 | 86* | 5 | 43* | 5 | -9 | 40 | 4 | 1 | Rpn11 confirm=13;MMP-2 counter=-10;Thrombin FP=-6
Cc1nn(C)c(C)c1NC(=O)CSc1nc(Cc2ccccc2)nc2c1cnn2-c1ccccc1 | 51* | -5 | 10 | 4 | 7 | 0 | 1 | -1
Cc1ccc(N(Cc2ccccc2)C(=O)c2cc(S(=O)(=O)N3CCOCC3)ccc2Cl)cc1 | -8 | 3 | 18 | 1 | -7 | 2 | nt | nt
CCN1CCC(O)(C(C(=O)O)c2ccccc2)CC1 (centres undefined) | 0 | -1 | 3 | -2 | 5 | 0 | nt | nt
CCNc1nc(NCC)n2c(SCC(=O)Nc3cccc(F)c3)nnc2n1 | 14 | 10 | -7 | 4 | 36 | 1 | nt | nt
COc1ccc(CC(=O)Nc2ccc(-c3noc(-c4ccc(Cl)cc4)n3)cc2)cc1 | 51* | 15 | 98* | 6 | 10 | 22 | 4 | -5 | Rpn11 confirm=-1;MMP-2 counter=-29;Thrombin FP=-16

Screening results from PubChem.
